From ChEMBL document CHEMBL1124495 (1989)
Values after ≈ are worked out from the molar mass of the structure shown.

Key:
Format in all cases: functional
Escherichia coli [1] = experiment: Antibacterial activity carried out in vitro against Escherichia coli #311(MP)
Escherichia coli [2] = experiment: Antibacterial activity carried out in vitro against Escherichia coli ATCC 25922
Escherichia coli [3] = experiment: Antibacterial activity carried out in vitro against Escherichia coli MOR 84-20
Enterobacter cloacae = experiment: Antibacterial activity carried out in vitro against Enterobacter cloacae VHG 84-39
Klebsiella pneumoniae = experiment: Antibacterial activity carried out in vitro against Klebsiella pneumoniae CMC 84-31
Pseudomonas aeruginosa = experiment: Antibacterial activity carried out in vitro against Pseudomonas aeruginosa K84-16
Serratia marcescens = experiment: Antibacterial activity carried out in vitro against Serratia marcescens MOR 84-41
Staphylococcus aureus [4] = experiment: Antibacterial activity carried out in vitro against Staphylococcus aureus ATCC 29213
Staphylococcus aureus [5] = experiment: Antibacterial activity carried out in vitro against Staphylococcus aureus K82-26
Staphylococcus aureus [6] = experiment: Antibacterial activity carried out in vitro against Staphylococcus aureus Smith(MP)
Staphylococcus aureus [7] = experiment: Antibacterial activity carried out in vitro against Staphylococcus aureus VGH 84-47
Enterococcus faecalis = experiment: Antibacterial activity carried out in vitro against Streptococcus faecalis UCI 85-30
Escherichia coli [8] = experiment: Activity was determined after peroral administration against Escherichia coli #311(MP) in mouse protection test; details: po
In short: (§1)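 CD-1 female mice (20 ± 2 g) infected intraperitoneally with 0.5 mL standardized bacterial suspension: E. coli #311 in trypticase-soy broth, S. aureus Smith in 5% hog gastric mucin. Treated 0.5 h post-infection, oral or subcutaneous, 2-fold dose increments in 0.5 mL 0.2% aqueous agar, five mice per dose. 7-day survival pooled from three tests; ED50 by probit analysis.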

Escherichia coli [9] = experiment: Activity was determined after subcutaneous administration against Escherichia coli #311(MP) in mouse protection test; details: sc; in short: as §1
Staphylococcus aureus [10] = experiment: Activity was determined after peroral administration against Staphylococcus aureus Smith(MP) in mouse protection test; details: po; in short: as §1
Staphylococcus aureus [11] = experiment: Activity was determined after subcutaneous administration against Staphylococcus aureus Smith(MP) in mouse protection test; details: sc; in short: as §1

Structure (SMILES) | MIC (Escherichia coli [1]) | MIC (Escherichia coli [2]) | MIC (Escherichia coli [3]) | MIC (Enterobacter cloacae) | MIC (Klebsiella pneumoniae) | MIC (Pseudomonas aeruginosa) | MIC (Serratia marcescens) | MIC (Staphylococcus aureus [4]) | MIC (Staphylococcus aureus [5]) | MIC (Staphylococcus aureus [6]) | MIC (Staphylococcus aureus [7]) | MIC (Enterococcus faecalis) | ED50 (Escherichia coli [8]) | ED50 (Escherichia coli [9]) | ED50 (Staphylococcus aureus [10]) | ED50 (Staphylococcus aureus [11])
CCn1cc(C(=O)O)c(=O)c2c(N3CCCC3)c(F)c(N3CCCC3)c(F)c21 | 128 µg/mL (≈ 327 µM) | > 128 µg/mL | > 128 µg/mL | > 128 µg/mL | > 128 µg/mL | > 128 µg/mL | > 128 µg/mL | > 128 µg/mL | 8 µg/mL (≈ 20.4 µM) | 128 µg/mL (≈ 327 µM) | 8 µg/mL (≈ 20.4 µM) | > 128 µg/mL |  |  |  | 
CCn1cc(C(=O)O)c(=O)c2cc(F)c(N3CCN(C)CC3)cc21 [PEFLOXACIN] |  | 0.06 µg/mL (≈ 0.18 µM) |  |  | 0.25 µg/mL (≈ 0.75 µM) | 4 µg/mL (≈ 12 µM) |  | 0.5 µg/mL (≈ 1.5 µM) | 0.5 µg/mL (≈ 1.5 µM) | 0.25 µg/mL (≈ 0.75 µM) | 0.5 µg/mL (≈ 1.5 µM) | 4 µg/mL (≈ 12 µM) | 1.1 mg/kg | 0.4 mg/kg | 3.1 mg/kg | 2 mg/kg
CCn1cc(C(=O)O)c(=O)c2c(F)c(F)c(N3CCOCC3)c(F)c21 | 2 µg/mL (≈ 5.61 µM) | 4 µg/mL (≈ 11.2 µM) | 4 µg/mL (≈ 11.2 µM) | 4 µg/mL (≈ 11.2 µM) | 4 µg/mL (≈ 11.2 µM) | 64 µg/mL (≈ 180 µM) | 1 µg/mL (≈ 2.81 µM) | 1 µg/mL (≈ 2.81 µM) | 1 µg/mL (≈ 2.81 µM) | 1 µg/mL (≈ 2.81 µM) | 1 µg/mL (≈ 2.81 µM) | 32 µg/mL (≈ 89.8 µM) |  |  |  | 
CC(C)n1cc(C(=O)O)c(=O)c2c(F)c(F)c(N3CCN(C)CC3)c(F)c21 | 4 µg/mL (≈ 10.4 µM) | 4 µg/mL (≈ 10.4 µM) | 4 µg/mL (≈ 10.4 µM) | 8 µg/mL (≈ 20.9 µM) | 8 µg/mL (≈ 20.9 µM) | > 128 µg/mL | 4 µg/mL (≈ 10.4 µM) | 64 µg/mL (≈ 167 µM) | 16 µg/mL (≈ 41.7 µM) | 32 µg/mL (≈ 83.5 µM) | 32 µg/mL (≈ 83.5 µM) | > 128 µg/mL |  |  |  | 
CCn1cc(C(=O)O)c(=O)c2c(F)c(F)c(N3CCCC3)c(F)c21 | 2 µg/mL (≈ 5.88 µM) | 2 µg/mL (≈ 5.88 µM) | 4 µg/mL (≈ 11.8 µM) | > 128 µg/mL | > 128 µg/mL | > 128 µg/mL | 0.5 µg/mL (≈ 1.47 µM) | 0.5 µg/mL (≈ 1.47 µM) | 0.5 µg/mL (≈ 1.47 µM) | 0.25 µg/mL (≈ 0.735 µM) | 0.25 µg/mL (≈ 0.735 µM) | > 128 µg/mL |  |  |  | 
CCn1cc(C(=O)O)c(=O)c2c(N3CCN(C)CC3)c(F)c(F)c(F)c21 | > 128 µg/mL | > 128 µg/mL | > 128 µg/mL | > 128 µg/mL | > 128 µg/mL | > 128 µg/mL | > 128 µg/mL | > 128 µg/mL | > 128 µg/mL | > 128 µg/mL | > 128 µg/mL | > 128 µg/mL |  |  |  | 
O=C(O)c1cn(C2CC2)c2cc(N3CCNCC3)c(F)cc2c1=O [CIPROFLOXACIN] |  |  |  |  | 0.03 µg/mL (≈ 0.0905 µM) |  | 0.008 µg/mL (≈ 0.0241 µM) | 1 µg/mL (≈ 3.02 µM) | 0.5 µg/mL (≈ 1.51 µM) | 0.12 µg/mL (≈ 0.362 µM) | 1 µg/mL (≈ 3.02 µM) | 2 µg/mL (≈ 6.04 µM) |  |  |  | 
CCn1cc(C(=O)O)c(=O)c2c(F)c(F)c(N3CCSCC3)c(F)c21 | 4 µg/mL (≈ 10.7 µM) | 4 µg/mL (≈ 10.7 µM) | 4 µg/mL (≈ 10.7 µM) | 8 µg/mL (≈ 21.5 µM) | 8 µg/mL (≈ 21.5 µM) | 64 µg/mL (≈ 172 µM) | 2 µg/mL (≈ 5.37 µM) | 1 µg/mL (≈ 2.69 µM) | 1 µg/mL (≈ 2.69 µM) | 0.5 µg/mL (≈ 1.34 µM) | 1 µg/mL (≈ 2.69 µM) | 32 µg/mL (≈ 85.9 µM) |  |  |  | 
CCn1cc(C(=O)O)c(=O)c2c(N3CCOCC3)c(F)c(F)c(F)c21 | > 128 µg/mL | > 128 µg/mL | > 128 µg/mL | > 128 µg/mL | > 128 µg/mL | > 128 µg/mL | > 128 µg/mL | 128 µg/mL (≈ 359 µM) | 32 µg/mL (≈ 89.8 µM) | 64 µg/mL (≈ 180 µM) | 128 µg/mL (≈ 359 µM) | > 128 µg/mL |  |  |  | 

The next lines start with results.

MIC (Escherichia coli [1]) | MIC (Escherichia coli [2]) | MIC (Escherichia coli [3]) | MIC (Enterobacter cloacae) | MIC (Klebsiella pneumoniae) | MIC (Pseudomonas aeruginosa) | MIC (Serratia marcescens) | MIC (Staphylococcus aureus [4]) | MIC (Staphylococcus aureus [5]) | MIC (Staphylococcus aureus [6]) | MIC (Staphylococcus aureus [7]) | MIC (Enterococcus faecalis) | Structure (SMILES) | ED50 (Escherichia coli [8]) | ED50 (Escherichia coli [9]) | ED50 (Staphylococcus aureus [10]) | ED50 (Staphylococcus aureus [11])
0.06 µg/mL (≈ 0.171 µM) | 0.06 µg/mL (≈ 0.171 µM) | 0.12 µg/mL (≈ 0.342 µM) | 0.25 µg/mL (≈ 0.712 µM) | 0.25 µg/mL (≈ 0.712 µM) | 4 µg/mL (≈ 11.4 µM) | 0.12 µg/mL (≈ 0.342 µM) | 0.5 µg/mL (≈ 1.42 µM) | 0.5 µg/mL (≈ 1.42 µM) | 0.5 µg/mL (≈ 1.42 µM) | 0.5 µg/mL (≈ 1.42 µM) | 8 µg/mL (≈ 22.8 µM) | CCn1cc(C(=O)O)c(=O)c2cc(F)c(N3CCN(C)CC3)c(F)c21 |  |  |  | 
1 µg/mL (≈ 2.3 µM) | 2 µg/mL (≈ 4.59 µM) | 2 µg/mL (≈ 4.59 µM) | 4 µg/mL (≈ 9.19 µM) | 2 µg/mL (≈ 4.59 µM) | 32 µg/mL (≈ 73.5 µM) | 2 µg/mL (≈ 4.59 µM) | 2 µg/mL (≈ 4.59 µM) | 2 µg/mL (≈ 4.59 µM) | 2 µg/mL (≈ 4.59 µM) | 4 µg/mL (≈ 9.19 µM) | 64 µg/mL (≈ 147 µM) | CN1CCN(c2c(F)c(F)c3c(=O)c(C(=O)O)cn(-c4ccc(F)cc4)c3c2F)CC1 |  |  |  | 
0.03 µg/mL (≈ 0.0787 µM) | 0.015 µg/mL (≈ 0.0393 µM) | 0.06 µg/mL (≈ 0.157 µM) | 0.06 µg/mL (≈ 0.157 µM) | 0.06 µg/mL (≈ 0.157 µM) | 4 µg/mL (≈ 10.5 µM) | 0.06 µg/mL (≈ 0.157 µM) | 0.5 µg/mL (≈ 1.31 µM) | 0.5 µg/mL (≈ 1.31 µM) | 0.25 µg/mL (≈ 0.656 µM) | 0.5 µg/mL (≈ 1.31 µM) | 4 µg/mL (≈ 10.5 µM) | CN1CCN(c2c(F)c(F)c3c(=O)c(C(=O)O)cn(C4CC4)c3c2F)CC1 | 0.5 mg/kg | 0.35 mg/kg | 3.6 mg/kg | 2.1 mg/kg
0.25 µg/mL (≈ 0.677 µM) | 0.12 µg/mL (≈ 0.325 µM) | 0.25 µg/mL (≈ 0.677 µM) | 0.5 µg/mL (≈ 1.35 µM) | 0.5 µg/mL (≈ 1.35 µM) | 32 µg/mL (≈ 86.6 µM) | 0.25 µg/mL (≈ 0.677 µM) | 2 µg/mL (≈ 5.42 µM) | 2 µg/mL (≈ 5.42 µM) | 2 µg/mL (≈ 5.42 µM) | 2 µg/mL (≈ 5.42 µM) | 32 µg/mL (≈ 86.6 µM) | CCn1cc(C(=O)O)c(=O)c2c(F)c(F)c(N3CCN(C)CC3)c(F)c21 |  |  |  | 
